In ChEMBL document CHEMBL1146904, “Potent 4-amino-5-azaindole factor VIIa inhibitors” (Bioorg Med Chem Lett, 2006):
pKi: −log10 of the molar value.

What was measured:
[1] = molecular target: T1, Coagulation factor VII (Homo sapiens, UniProt P08709); assay: Binding affinity to f7a/TF complex
T1 sequence (P08709 whole entry): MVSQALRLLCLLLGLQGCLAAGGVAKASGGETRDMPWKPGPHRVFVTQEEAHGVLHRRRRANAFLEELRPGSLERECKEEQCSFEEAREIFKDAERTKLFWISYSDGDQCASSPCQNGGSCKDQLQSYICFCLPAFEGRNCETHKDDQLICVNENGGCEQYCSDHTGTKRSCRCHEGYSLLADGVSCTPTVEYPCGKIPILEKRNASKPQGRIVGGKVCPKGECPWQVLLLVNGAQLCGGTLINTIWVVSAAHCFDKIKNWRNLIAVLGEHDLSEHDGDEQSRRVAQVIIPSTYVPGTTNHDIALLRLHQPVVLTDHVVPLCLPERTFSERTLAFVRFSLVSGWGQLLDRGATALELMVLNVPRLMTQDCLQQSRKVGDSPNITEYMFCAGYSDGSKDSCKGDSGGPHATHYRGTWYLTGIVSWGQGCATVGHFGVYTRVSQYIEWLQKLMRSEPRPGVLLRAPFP

[2] = molecular target: Coagulation factor VII/tissue factor (Homo sapiens) (UniProt P08709+P13726); assay: Anticoagulant potency in human plasma by PT assay; type: functional, cell-free
Outline: (§1)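 Clotting time measured at 37 °C in human plasma on an automated coagulometer, following the manufacturer's instructions. Tissue-factor-dependent clotting was read by PT. Tissue-factor-independent (intrinsic pathway) clotting was read by aPTT.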

[3] = Anticoagulant potency in human plasma by aPTT assay; type: functional; outline: as §1
[4] = molecular target: Coagulation factor X (Homo sapiens, UniProt P00742); assay: Binding affinity to f10a
Chain of Coagulation factor X (P00742 41-179 limits assumed): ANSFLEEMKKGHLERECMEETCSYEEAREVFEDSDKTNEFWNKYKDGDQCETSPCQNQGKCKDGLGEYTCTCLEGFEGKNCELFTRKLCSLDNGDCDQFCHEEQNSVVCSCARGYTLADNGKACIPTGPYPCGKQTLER
Chain of Coagulation factor X (P00742 235-488 limits assumed): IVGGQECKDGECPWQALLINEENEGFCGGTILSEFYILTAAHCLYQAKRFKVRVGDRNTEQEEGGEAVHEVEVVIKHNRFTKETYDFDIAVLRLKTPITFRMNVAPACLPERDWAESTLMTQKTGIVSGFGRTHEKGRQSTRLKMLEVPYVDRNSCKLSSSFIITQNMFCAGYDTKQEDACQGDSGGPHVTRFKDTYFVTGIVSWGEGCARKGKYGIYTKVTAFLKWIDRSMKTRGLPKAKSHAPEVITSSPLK

[5] = molecular target: Prothrombin (Homo sapiens, UniProt P00734); assay: Binding affinity to thrombin
[6] = molecular target: Trypsin (Homo sapiens, UniProt P07477+P07478+P35030); assay: Binding affinity to trypsin; type: protein assay

pKi [1] | 2PT [2] [µM] | pKi [4] | pKi [5] | Ki [6] [µM] | Structure (SMILES) | 2aPTT [3] [µM]
7.70 | 5.8 |  |  |  | CC(C)(C(=O)O)c1cc(-c2cccc(CNC(=O)Nc3ccc(C(=O)O)cc3)c2)c(O)c(-c2cc3c(N)[nH]ccc-3n2)c1 | >20
8.89 | 4.5 |  |  |  | Nc1[nH]ccc2nc(-c3cc(C(=O)O)cc(-c4cccc(CNC(=O)[C@@H](O)Cc5ccccc5)c4)c3O)cc1-2 | 3.7
7.82 | 6.4 |  |  |  | CC(C)(C(=O)O)c1cc(-c2cccc(CNC(=O)[C@@H](O)Cc3ccccc3)c2)c(O)c(-c2cc3c(N)[nH]ccc-3n2)c1 | 17
 |  | 5.57 | 4.05 | 3.6 | N=C(N)c1ccc2[nH]c(-c3cccc(-c4cc(CNC(N)=O)ccc4O)c3O)nc2c1 | 
8.59 | 2.4 |  |  |  | CC(C)(C(=O)O)c1cc(-c2cccc(CNC(=O)Nc3c(F)cccc3F)c2)c(O)c(-c2cc3c(N)[nH]ccc-3n2)c1 | >20
7.09 | 12 | 4.27 | 4.00 | 38 | Nc1[nH]ccc2nc(-c3cccc(-c4cccc(CNC(=O)[C@@H](O)Cc5ccccc5)c4)c3O)cc1-2 | 22
6.66 |  | 4.52 | 4.00 | 12 | O=C(NCc1cccc(-c2cccc(-c3cc4c[nH]ccc-4n3)c2O)c1)[C@@H](O)Cc1ccccc1 | 
